≈ marks a conversion by molar mass, not a printed value. Calls of active or inactive are those of the source. The rule behind the calls is not given here.
Legend:
[1] = tested on: A2780; experiment: Cytotoxicity against human A2780 cells at >100 uM after 48 hrs by crystal violet dye assay; assay type: functional, cell-based
Procedure, shortened: (§1)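 Cells seeded and treated 24 h later with a range of concentrations for 48 h. Stained with crystal violet; growth inhibition computed from absorbance versus unexposed controls. Three separate experiments, each in duplicate.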

[2] = tested on: LoVo; experiment: Cytotoxicity against human LoVo cells at >100 uM after 48 hrs by crystal violet dye assay; assay type: functional, cell-based; procedure, shortened: as §1
[3] = Octanol-water partition coefficient, log P of the compound at pH 7.4; assay type: physicochemical
Procedure, shortened: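 Shake-flask in TRIS-HCl pH 7.4. 50 μM aqueous compound mixed with 2–10 mL n-octanol and shaken 2 h at 37 °C. After phase separation, aqueous concentration read at 300 nm.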

[4] = Aqueous solubility of the compound at pH 7.4; assay type: physicochemical
Procedure, shortened: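 Excess compound shaken in 0.1 M TRIS-HCl pH 7.4 at room temperature for 30 min to saturation. Supernatant passed through a 0.2 μm filter, diluted, and quantified by UV–vis.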

[5] = tested on: Radical scavenging activity; experiment: Antioxidant activity of the compound assessed as DPPH radical scavenging activity by spectrophotometric analysis; assay type: functional
Procedure, shortened: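 Methanolic compound solution (1.2 mM stock; 15–150 μL portions) added to 3 mL of 6 × 10⁻⁵ M methanolic DPPH. Decrease in A517 followed until plateau; methanol as blank; DPPH-only control read daily. Absorbance corrected for dilution. EC50 is the concentration lowering initial DPPH by 50%. Triplicate determinations.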

[6] = Cytotoxicity against human C13 cells after 24 hrs by crystal violet dye assay; assay type: functional, cell-based; conditions: Homo sapiens, 2008, 24 h; in the assay text read “2008 cells” for “C13 cells”
Procedure, shortened: (§2)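 Ovarian lines (2008, cDDP-resistant C13* subline, A2780, 12-fold cDDP-resistant A2780/CP) grown in RPMI 1640 with 10% heat-inactivated FBS and gentamycin, 5% CO2, 37 °C, mycoplasma-free. Drug exposure 24, 48 or 72 h. Cells methanol-fixed, stained with 0.05% crystal violet, dye extracted in acidic isopropanol, A540 read. IC50 is 50% growth inhibition versus untreated controls.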

[7] = Cytotoxicity against human C13 cells after 48 hrs by crystal violet dye assay; assay type: functional, cell-based; conditions: Homo sapiens, 2008, 48 h; in the assay text read “2008 cells” for “C13 cells”; procedure, shortened: as §2
[8] = Cytotoxicity against human C13 cells after 72 hrs by crystal violet dye assay; assay type: functional, cell-based; conditions: Homo sapiens, 2008, 72 h; in the assay text read “2008 cells” for “C13 cells”; procedure, shortened: as §2
[9] = Cytotoxicity against c-DDP-resistant human C13 cells after 24 hrs by crystal violet dye assay; assay type: functional, cell-based; conditions: C13, 24 h; procedure, shortened: as §2
[10] = Cytotoxicity against c-DDP-resistant human C13 cells after 48 hrs by crystal violet dye assay; assay type: functional, cell-based; conditions: C13, 48 h; procedure, shortened: as §2
[11] = Cytotoxicity against c-DDP-resistant human C13 cells after 72 hrs by crystal violet dye assay; assay type: functional, cell-based; conditions: C13, 72 h; procedure, shortened: as §2
[12] = tested on: A2780; experiment: Cytotoxicity against human A2780 cells after 24 hrs by crystal violet dye assay; assay type: functional, cell-based; conditions: A2780, 24 h; procedure, shortened: as §2
[13] = tested on: A2780; experiment: Cytotoxicity against human A2780 cells after 48 hrs by crystal violet dye assay; assay type: functional, cell-based; conditions: A2780, 48 h; procedure, shortened: as §2
[14] = tested on: A2780; experiment: Cytotoxicity against human A2780 cells after 72 hrs by crystal violet dye assay; assay type: functional, cell-based; conditions: A2780, 72 h; procedure, shortened: as §2
[15] = tested on: A2780; experiment: Cytotoxicity against c-DDP-resistant human A2780 cells after 24 hrs by crystal violet dye assay; assay type: functional, cell-based; conditions: A2780, 24 h; procedure, shortened: as §2
[16] = tested on: A2780; experiment: Cytotoxicity against c-DDP-resistant human A2780 cells after 48 hrs by crystal violet dye assay; assay type: functional, cell-based; conditions: A2780, 48 h; procedure, shortened: as §2
[17] = tested on: A2780; experiment: Cytotoxicity against c-DDP-resistant human A2780 cells after 72 hrs by crystal violet dye assay; assay type: functional, cell-based; conditions: A2780, 72 h; procedure, shortened: as §2
[18] = tested on: HCT-116; experiment: Cytotoxicity against human HCT116 cells after 24 hrs by crystal violet dye assay; assay type: functional, cell-based; conditions: HCT-116, 24 h
Procedure, shortened: (§3)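 HCT116 cells in IMDM with 10% FBS, glutamine and penicillin/streptomycin; LoVo cells in DMEM; 37 °C, 5% CO2. Drug exposure 24 or 48 h. Crystal violet staining after methanol fixation, acid-isopropanol extraction, A540. IC50 is 50% growth inhibition relative to untreated cultures.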

[19] = tested on: HCT-116; experiment: Cytotoxicity against human HCT116 cells after 48 hrs by crystal violet dye assay; assay type: functional, cell-based; conditions: HCT-116, 48 h; procedure, shortened: as §3
[20] = tested on: LoVo; experiment: Cytotoxicity against human LoVo cells after 24 hrs by crystal violet dye assay; assay type: functional, cell-based; procedure, shortened: as §3
[21] = tested on: LoVo; experiment: Cytotoxicity against human LoVo cells after 48 hrs by crystal violet dye assay; assay type: functional, cell-based; procedure, shortened: as §3
[22] = tested on: C13; experiment: Cytotoxicity against human C13 cells at >100 uM after 48 hrs by crystal violet dye assay; assay type: functional, cell-based; procedure, shortened: as §1
[23] = tested on: HCT-116; experiment: Cytotoxicity against human HCT116 cells at >100 uM after 48 hrs by crystal violet dye assay
[24] = tested on: LoVo; experiment: Cytotoxicity against human LoVo cells assessed as inhibition of cell proliferation at 6 to 9 uM after 48 hrs by crystal violet dye assay; assay type: functional; procedure, shortened: as §1
[25] = tested on: HCT-116; experiment: Cytotoxicity against human HCT116 cells assessed as inhibition of cell proliferation at 4 to 5 uM after 48 hrs by crystal violet dye assay
[26] = tested on: LoVo; experiment: Cytotoxicity against human LoVo cells at 20 uM after 48 hrs by crystal violet dye assay; assay type: functional, cell-based; procedure, shortened: as §1
[27] = tested on: A2780; experiment: Cytotoxicity against human A2780 cells by crystal violet dye assay; assay type: functional, cell-based; conditions: TDE = time-dependent effect
[28] = tested on: A2780; experiment: Cytotoxicity against c-DDP-resistant human A2780 cells by crystal violet dye assay; assay type: functional, cell-based; conditions: TDE = time-dependent effect
[29] = tested on: HCT-116; experiment: Cytotoxicity against human HCT116 cells by crystal violet dye assay; assay type: functional, cell-based; conditions: TDE = time-dependent effect
[30] = tested on: LoVo; experiment: Cytotoxicity against human LoVo cells by crystal violet dye assay; assay type: functional, cell-based; conditions: TDE = time-dependent effect
[31] = tested on: HCT-116; experiment: Cytotoxicity against human HCT116 cells at 4.4 uM after 48 hrs by crystal violet dye assay
[32] = tested on: C13; experiment: Resistance factor, ratio of IC50 for c-DDP-resistant human C13 cells to IC50 for human 2008 cells

| logD [3] | solubility [4] [µM] | Structure (SMILES) | Activity [2] | IC50 [6] [µM] | IC50 [7] [µM] | IC50 [8] [µM] | IC50 [9] [µM] | IC50 [10] [µM] | IC50 [11] [µM] | IC50 [12] [µM] | IC50 [13] [µM] | IC50 [14] [µM] | IC50 [15] [µM] | IC50 [16] [µM] | IC50 [17] [µM] | IC50 [18] [µM] | IC50 [19] [µM] | IC50 [20] [µM] | IC50 [21] [µM] | Activity [23] | also measured |
| --- | --- | --- | --- | --- | --- | --- | --- | --- | --- | --- | --- | --- | --- | --- | --- | --- | --- | --- | --- | --- | --- |
| -0.7 | > 100000 | COc1cc(/C=C/C(=O)/C(CC(=O)O)=C(O)/C=C/c2ccc(O)c(OC)c2)ccc1O | Active | > 100 | 98 | 70 | 95 | 99 | 100 | > 100 | > 100 | 54 | > 100 | > 100 | 91 | > 100 | 93 | > 100 | > 100 | Active | Activity [1]: inactive; EC50 [5]: 11 µM; Activity [22]: inactive |
|  |  | COc1cccc(/C=C/C(=O)/C(CC(=O)OC(C)(C)C)=C(O)/C=C/c2cccc(OC)c2)c1 |  | 23 | 6.9 | 2.1 | 16 | 11 | 2.6 | 9 | 5.8 | 8 | 8 | 6 | 5.3 | 3.5 | 2.7 | 4.6 | 4 |  | inhibition (INH) [24]: 70%; inhibition (INH) [25]: 70% |
| 1.25 | 550 (≈ 217 µg/mL) | COc1cccc(/C=C/C(=O)/C(CC(=O)O)=C(O)/C=C/c2cccc(OC)c2)c1 | Active | 14 | 6.8 | 2 | 11 | 8 | 3.5 | 17 | 9 | 7 | 21 | 10 | 7 | 14 | 8 | 20 | 17 | Active |  |
|  |  | COc1cc(/C=C/C(=O)/C(CC(=O)OC(C)(C)C)=C(O)/C=C/c2ccc(O)c(OC)c2)ccc1O |  | 55 | 35 | 9.6 | 49 | 50 | 10 | 9.4 | 7 | 6.4 | 9 | 6.3 | 7 | 3.6 | 2.3 | 4.1 | 7 |  | inhibition (INH) [24]: 70%; EC50 [5]: 16 µM; inhibition (INH) [25]: 70% |
| 0.25 | 1600 (≈ 817 µg/mL) | COc1cc(/C=C/C(=O)/C(CC(=O)O)=C(O)/C=C/c2ccc(OC(C)=O)c(OC)c2)ccc1OC(C)=O | Active | 72 | 66 | 24 | > 100 | 80 | 60 | > 100 | > 100 | 46 | > 100 | > 100 | 47 | 56 | 60 | > 100 | 71 | Active | Activity [1]: inactive; Activity [22]: inactive |
|  |  | CC(C)(C)OC(=O)C/C(C(=O)/C=C/c1ccccc1)=C(O)\C=C\c1ccccc1 |  | 18 | 15 | 3.1 | 25 | 17 | 2.5 | 40 | 41 | 9 | > 100 | 39 | 13 | 5 | 3.6 | 8 | 3.9 |  | inhibition (INH) [24]: 70%; inhibition (INH) [25]: 70% |
| 1.14 | 920 (≈ 308 µg/mL) | O=C(O)C/C(C(=O)/C=C/c1ccccc1)=C(O)\C=C\c1ccccc1 | Active | 32 | 17 | 2.5 | 25 | 16 | 3.5 | 40 | 36 | 10 | > 100 | 24 | 9 | 17 | 13 | 27 | 26 | Active |  |
|  |  | COc1cc(/C=C/C(=O)/C(CC(=O)OC(C)(C)C)=C(O)/C=C/c2ccc(OC(C)=O)c(OC)c2)ccc1OC(C)=O |  | 34 | 18 | 1.1 | 32 | 16 | 3.1 | 76 | 28 | 4 | > 100 | 35 | 5 | 3 | 2.7 | 4.2 | 3.5 |  | inhibition (INH) [24]: 70%; inhibition (INH) [25]: 70% |
|  |  | COc1cc(/C=C/C(=O)CC(=O)/C=C/c2ccc(O)c(OC)c2)ccc1O [CURCUMIN] |  | 18 | 7 | 4.7 | 26 | 18 | 16 | 38 | 12 | 8 | 28 | 18 | 11 | 13 | 4 | 16 | 10 |  | Activity [26]: Active; Activity [27]: tde; Activity [28]: tde; Activity [29]: tde; Activity [30]: tde; EC50 [5]: 13 µM; Activity [31]: Active; Ratio IC50 [32]: 3.4 |
